Reference: ChEMBL document CHEMBL1165969, “Synthesis and cytotoxicity of novel indirubin-5-carboxamides” (Bioorg Med Chem, 2010)
In brackets after ≈: the same amount, converted by molar mass.

Tests used:
[1] = Solubility in water by spectrophotometry; type: physicochemical
[2] = Antiproliferative activity against human LXFL 529L cells after 3 days by sulforhodamine B assay; type: functional, cell-based
In short: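 Cells kept at 37 °C in humidified 5% CO2 in RPMI 1640 with 10% heat-inactivated FBS, penicillin (100 units/mL) and streptomycin, and checked for mycoplasma. Seeded, grown 24 h, then exposed to drug for 3 days in serum-containing medium. Fixed with 50% TCA solution for 1 h at 4 °C, stained with 0.4% SRB, dye eluted in 10 mM Tris pH 10.5, read at 570 nm. Growth expressed as % T/C; IC50 derived.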

SMILES	solubility [1] [µg/mL]	IC50 ([2]; Homo sapiens, LXFL 529L, 72 h) [µM]	IC50 ([2]; lxfl 529l) [µM]
CN(C)c1ccc(NC(=O)c2ccc3c(c2)/C(=C2/Nc4ccccc4C2=O)C(=O)N3)cc1	580 (≈ 1370 µM)	1.2	
CN(C)CCN(C)C(=O)c1ccc2c(c1)/C(=C1/Nc3ccccc3/C1=N\OCCO[C@@H]1O[C@H](CO)[C@@H](O)[C@H](O)[C@H]1O)C(=O)N2	> 380	> 10	
CN(C)CCN(C)C(=O)c1ccc2c(c1)/C(=C1/Nc3ccccc3C1=O)C(=O)N2	35.4 (≈ 90.7 µM)	5.4	
CN(CC[N+](C)(C)C)C(=O)c1ccc2c(c1)/C(=C1/Nc3ccccc3C1=O)C(=O)N2.[I-]	1600	5.7	
CN1CCN(CCNC(=O)c2ccc3c(c2)/C(=C2/Nc4ccccc4C2=O)C(=O)N3)CC1	700 (≈ 1620 µM)	7.8	
O=C1Nc2ccc(C(=O)N3CCNCC3)cc2/C1=C1/Nc2ccccc2C1=O	4.2 (≈ 11.2 µM)	3.2	
O=C1Nc2ccc(C(=O)N(CCO)CCO)cc2/C1=C1/Nc2ccccc2/C1=N\O	523 (≈ 1280 µM)	5.9	
CN1CCN(CCNC(=O)c2ccc3c(c2)/C(=C2/Nc4ccccc4C2=O)C(=O)N3)CC1.Cl	> 2000		6
O=C1Nc2ccc(C(=O)N(CCO)CCO)cc2/C1=C1/Nc2ccccc2C1=O	6.8 (≈ 17.3 µM)	4.7	
C[N+]1(C)CCN(C(=O)c2ccc3c(c2)/C(=C2/Nc4ccccc4C2=O)C(=O)N3)CC1.[I-]	2450	2.5	
COS(=O)(=O)[O-].C[N+]1(C)CCN(C(=O)c2ccc3c(c2)/C(=C2/Nc4ccccc4C2=O)C(=O)N3)CC1	60000		3.5
O=C1Nc2ccccc2/C1=C1/Nc2ccccc2C1=O [INDIRUBIN]		10	
CN1CCN(C(=O)c2ccc3c(c2)/C(=C2/Nc4ccccc4C2=O)C(=O)N3)CC1	1000 (≈ 2570 µM)	3.9	
O=C1Nc2ccc(C(=O)NCCO)cc2/C1=C1/Nc2ccccc2/C1=N\O	179 (≈ 491 µM)	4.5	
O=C1Nc2ccc(C(=O)O)cc2/C1=C1/Nc2ccccc2C1=O	41 (≈ 134 µM)	7	
COc1ccc2c(c1)/C(=C1/Nc3ccccc3/C1=N\OCCO[C@@H]1O[C@H](CO)[C@@H](O)[C@H](O)[C@H]1O)C(=O)N2	42 (≈ 81.8 µM)	0.5	
O=C1Nc2ccc(C(=O)N(CCO)CCO)cc2/C1=C1/Nc2ccccc2/C1=N\OCC(O)CO (configuration not stated)	21 (≈ 43.5 µM)	43	
COS(=O)(=O)[O-].C[N+](C)(C)CCNC(=O)c1ccc2c(c1)/C(=C1/Nc3ccccc3C1=O)C(=O)N2	53000	8.6	
CN(C)CCN(C)C(=O)c1ccc2c(c1)/C(=C1/Nc3ccccc3/C1=N\O)C(=O)N2	6400 (≈ 15800 µM)	2.2	
O=C1Nc2ccc(C(=O)Nc3cccnc3)cc2/C1=C1/Nc2ccccc2C1=O	55.5 (≈ 145 µM)	> 10	
O=C1Nc2ccc(C(=O)NCCO)cc2/C1=C1/Nc2ccccc2C1=O	9.5 (≈ 27.2 µM)	9.2	
CN1CCN(c2ccc(NC(=O)c3ccc4c(c3)/C(=C3/Nc5ccccc5/C3=N\O)C(=O)N4)cc2)CC1	1600 (≈ 3240 µM)	4.2	
O=C1Nc2ccc(C(=O)NC[C@H](O)[C@@H](O)[C@H](O)[C@H](O)CO)cc2/C1=C1/Nc2ccccc2C1=O	21.6 (≈ 46 µM)	> 30	
CN(C)CCNC(=O)c1ccc2c(c1)/C(=C1/Nc3ccccc3C1=O)C(=O)N2	13 (≈ 34.5 µM)	2.3	
